# From PubChem BioAssay
# Active and inactive are the calls of the source.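 Rule for the calls, unless noted: active = growth inhibition above a set limit, 3 SD over mean compound inhibition, in both replicates (cut at about 43% in these data); inconclusive = above the limit in only one replicate; inactive = at or below the limit in both replicates.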
# Assay: Restrictive medium S. cerevisiae growth inhibition, OD615, pilot screen of yeast lifespan reduction project, restrictive growth control (AID 706);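 note: modified DeaD lifespan yeast strain shifted to restrictive glucose medium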
# Conditions: OD615, 48 h, at 10 µM, stronger effect = higher value
# In short: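 Assay system: engineered S. cerevisiae DeaD strain; Buffer or medium: CSMM-D glucose medium; Dosing: 10 µM compound, 0.25% DMSO; Times: cell pre-growth 4 h, compound exposure 48 h, 30 °C; Detection: absorbance (optical density) measured at 615 nm.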
row,SMILES,growth inhibition
1,CCOC(=O)c1sc(N)nc1-c1ccccc1,1.07% (inactive)
2,O=C(Nn1nnnc1Nc1ccccc1)C12CC3CC(CC(C3)C1)C2,-2.85% (inactive)
3,CCCn1c(CN2CCCCC2CC)nc2c1c(=O)n(C)c(=O)n2C (stereo not given),-17.3% (inactive)
4,CC(=O)c1cccc(NC(=O)C2CCCN2S(=O)(=O)c2cccc3cccnc23)c1 (stereo not given),3.5% (inactive)
5,CCCC(=O)Nc1ccc(N2CCCCC2)cc1,-9.51% (inactive)
6,Cc1nc(-c2ccc3c(c2)OCO3)cs1,-1.42% (inactive)
7,Cc1cccc(OCCSc2cc(C)nc(N)n2)c1,-8.02% (inactive)
8,O=C(O)CC(Cn1cnnn1)c1ccccc1 (stereo not given),-2.96% (inactive)
9,COc1ccc(C2C(C(=O)NCCN(C)C)c3ccccc3C(=O)N2C)cc1OC (stereo not given),-1.69% (inactive)
10,Cc1cc(C)n2nc(SCC(=O)Nc3ccc(F)cc3)nc2n1,-10.9% (inactive)
11,COc1ccc2c(c1)CC(C1(O)C(=O)N(C)c3ccccc31)C2=O (stereo not given),-8.81% (inactive)
12,CCOc1cccc(C(=O)Nc2nnc(-c3ccco3)s2)c1,-7.51% (inactive)
13,Cc1ccc(Cn2nnc3c(=O)n(CC(=O)c4ccccc4)cnc32)cc1,-9.49% (inactive)
14,Cc1ccc(C(c2sc3ncnn3c2O)N2CCCCC2)cc1 (stereo not given),-15.6% (inactive)
15,Cn1cnnc1SCC(=O)c1ccc2c(c1)CCCC2,12.5% (inactive)
16,CCOC(=O)C1C(=O)NC(SC)=C(C#N)C1c1ccccc1F (stereo not given),-17% (inactive)
17,CCOC(=O)c1ccc(Nc2ccc(-c3ccc(OC)c(OC)c3)nn2)cc1,-20% (inactive)
18,CCOC(=O)c1ccc2c(c1)NC(=O)C(N1CCN(c3ccc(OC)cc3)CC1)S2 (stereo not given),-5.2% (inactive)
19,Nc1ccc2nc(-c3ccc(Cl)cc3)[nH]c2c1,-10.7% (inactive)
20,CCOC(=O)c1c(N=CN(C)C)c(C#N)n2c1CCC2,-6.7% (inactive)

row,SMILES,growth inhibition
1,Cc1ccc(C(=O)Nc2ccc(S(=O)(=O)N3CCN(C)CC3)cc2)o1,-0.785% (inactive)
2,CC(=O)c1cccc(NC(=O)c2cc3ccccn3n2)c1,4.32% (inactive)
3,Cc1cc(Nc2ccc(F)cc2C)n2nc(C)nc2n1,-5.02% (inactive)
4,CCSC1=C(C#N)C(c2ccccc2C)CC(=O)N1 (stereo not given),-23.4% (inactive)
5,CCOc1ccc(NC(=O)Nc2ccc3c(c2)N(C)C(=O)CS3)cc1,-33.6% (inactive)
6,CCN(CC)C(=O)C1CCCN(C/C=C/c2ccccc2)C1 (stereo not given),-9.31% (inactive)
7,N#CCCCSc1nnc(-c2ccc(Cl)cc2)n1-c1ccccc1,9.62% (inactive)
8,CCCC(=O)NCCc1cc2ccc(C)c(C)c2[nH]c1=O,-25.4% (inactive)
9,Cc1ccc(-c2ccc(CCC(=O)O)n2C(C)C)cc1,-1.55% (inactive)
10,COc1ccc(S(=O)(=O)N2Cc3ccccc3CC2C(=O)O)cc1OC (stereo not given),3.09% (inactive)
11,Cc1ccc(-c2csc(N3CCC(C(N)=O)(N4CCCCC4)CC3)n2)cc1,-8.75% (inactive)
12,Clc1ccc(NCn2cncn2)nc1,7.94% (inactive)
13,O=C(CN1CCCCC1)Nc1nnc(-c2ccccc2)s1,-5.87% (inactive)
14,CCOC(=O)N1CCN(CC(=O)c2ccc3c(c2)CCN3C(C)=O)CC1,-1.94% (inactive)
15,CN(C)S(=O)(=O)c1ccc(C(=O)Nc2ccc(Cl)cc2)cc1,-5.55% (inactive)
16,CCOc1ccc(N(CC(=O)Nc2ccc3c(c2)OCCO3)S(=O)(=O)c2c(C)noc2C)cc1,-0.165% (inactive)
17,CCOC(=O)c1c(C2CCN(C(=O)OCC)CC2)nc2ccccn12,-12.6% (inactive)
18,Nc1nc2c(c3c1c(=O)oc1ccccc13)CCCCC2,5.31% (inactive)
19,O=C1CN(C(=O)c2ccc(Br)o2)C(c2ccccc2)c2cc(F)ccc2N1 (stereo not given),-28% (inactive)
20,Cc1cc(=O)c2c(C)nn(-c3ccccc3)c2[nH]1,2.11% (inactive)

# Assay: viability gain of MRP-1-high H69AR cells under doxorubicin, pilot screen, MRP-1 activator project, CellTiter-Glo, duplicate (AID 807;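 active = viability increase at or above a cutoff of the median across tested compounds plus 3 SD, cut at about 8.5% in these data, passing the limit was not always enough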;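 note: compound pretreatment 18-22 h then 72 h combined with doxorubicin; 0% = doxorubicin alone and 100% = vehicle without doxorubicin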)
# Conditions: H69AR viability with doxorubicin, CellTiter-Glo luminescence; at 10 µM; stronger effect = higher value
row,SMILES,viability increase
1,CCOC(=O)c1sc(N)nc1-c1ccccc1,-2.29% (inactive)
2,O=C(Nn1nnnc1Nc1ccccc1)C12CC3CC(CC(C3)C1)C2,-5.83% (inactive)
3,CCCn1c(CN2CCCCC2CC)nc2c1c(=O)n(C)c(=O)n2C (stereo not given),0.61% (inactive)
4,CC(=O)c1cccc(NC(=O)C2CCCN2S(=O)(=O)c2cccc3cccnc23)c1 (stereo not given),-5.23% (inactive)
5,CCCC(=O)Nc1ccc(N2CCCCC2)cc1,-2.5% (inactive)
6,Cc1nc(-c2ccc3c(c2)OCO3)cs1,0.2% (inactive)
7,Cc1cccc(OCCSc2cc(C)nc(N)n2)c1,-1.44% (inactive)
8,O=C(O)CC(Cn1cnnn1)c1ccccc1 (stereo not given),-0.66% (inactive)
9,COc1ccc(C2C(C(=O)NCCN(C)C)c3ccccc3C(=O)N2C)cc1OC (stereo not given),-0.77% (inactive)
10,Cc1cc(C)n2nc(SCC(=O)Nc3ccc(F)cc3)nc2n1,-1.21% (inactive)
11,COc1ccc2c(c1)CC(C1(O)C(=O)N(C)c3ccccc31)C2=O (stereo not given),-3.79% (inactive)
12,CCOc1cccc(C(=O)Nc2nnc(-c3ccco3)s2)c1,-0.2% (inactive)
13,Cc1ccc(Cn2nnc3c(=O)n(CC(=O)c4ccccc4)cnc32)cc1,-2.92% (inactive)
14,Cc1ccc(C(c2sc3ncnn3c2O)N2CCCCC2)cc1 (stereo not given),1.87% (inactive)
15,Cn1cnnc1SCC(=O)c1ccc2c(c1)CCCC2,-1.07% (inactive)
16,CCOC(=O)C1C(=O)NC(SC)=C(C#N)C1c1ccccc1F (stereo not given),-2.97% (inactive)
17,CCOC(=O)c1ccc(Nc2ccc(-c3ccc(OC)c(OC)c3)nn2)cc1,-5.24% (inactive)
18,CCOC(=O)c1ccc2c(c1)NC(=O)C(N1CCN(c3ccc(OC)cc3)CC1)S2 (stereo not given),-7.1% (inactive)
19,Nc1ccc2nc(-c3ccc(Cl)cc3)[nH]c2c1,-8.6% (inactive)
20,CCOC(=O)c1c(N=CN(C)C)c(C#N)n2c1CCC2,-1.41% (inactive)

row,SMILES,viability increase
1,Cc1ccc(C(=O)Nc2ccc(S(=O)(=O)N3CCN(C)CC3)cc2)o1,-0.32% (inactive)
2,CC(=O)c1cccc(NC(=O)c2cc3ccccn3n2)c1,-2.31% (inactive)
3,Cc1cc(Nc2ccc(F)cc2C)n2nc(C)nc2n1,-1.42% (inactive)
4,CCSC1=C(C#N)C(c2ccccc2C)CC(=O)N1 (stereo not given),-2.22% (inactive)
5,CCOc1ccc(NC(=O)Nc2ccc3c(c2)N(C)C(=O)CS3)cc1,-4.56% (inactive)
6,CCN(CC)C(=O)C1CCCN(C/C=C/c2ccccc2)C1 (stereo not given),-0.55% (inactive)
7,N#CCCCSc1nnc(-c2ccc(Cl)cc2)n1-c1ccccc1,-3.58% (inactive)
8,CCCC(=O)NCCc1cc2ccc(C)c(C)c2[nH]c1=O,-1.61% (inactive)
9,Cc1ccc(-c2ccc(CCC(=O)O)n2C(C)C)cc1,-1.75% (inactive)
10,COc1ccc(S(=O)(=O)N2Cc3ccccc3CC2C(=O)O)cc1OC (stereo not given),0.39% (inactive)
11,Cc1ccc(-c2csc(N3CCC(C(N)=O)(N4CCCCC4)CC3)n2)cc1,-1.76% (inactive)
12,Clc1ccc(NCn2cncn2)nc1,-1.55% (inactive)
13,O=C(CN1CCCCC1)Nc1nnc(-c2ccccc2)s1,1.16% (inactive)
14,CCOC(=O)N1CCN(CC(=O)c2ccc3c(c2)CCN3C(C)=O)CC1,-1.31% (inactive)
15,CN(C)S(=O)(=O)c1ccc(C(=O)Nc2ccc(Cl)cc2)cc1,-1.63% (inactive)
16,CCOc1ccc(N(CC(=O)Nc2ccc3c(c2)OCCO3)S(=O)(=O)c2c(C)noc2C)cc1,-3.41% (inactive)
17,CCOC(=O)c1c(C2CCN(C(=O)OCC)CC2)nc2ccccn12,-1.79% (inactive)
18,Nc1nc2c(c3c1c(=O)oc1ccccc13)CCCCC2,-2.59% (inactive)
19,O=C1CN(C(=O)c2ccc(Br)o2)C(c2ccccc2)c2cc(F)ccc2N1 (stereo not given),-5.91% (inactive)
20,Cc1cc(=O)c2c(C)nn(-c3ccccc3)c2[nH]1,-2.26% (inactive)
